Measurements: ChEMBL document CHEMBL1124553, “Brain-specific chemical delivery systems for beta-lactam antibiotics. In vitro and in vivo studies of some dihydropyridine and dihydroisoquinoline derivatives of benzylpenicillin in rats” (J Med Chem, 1989)

Legend:
[1] = Half-life for disappearance of compound from dog whole blood; format: ADME, organism-based, Canis lupus familiaris
Method in brief: (§1)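 Freshly collected whole blood, or 10% w/v brain homogenate in pH 7.4 phosphate buffer (ionic strength 0.15), was prewarmed to 37 °C. Compound was spiked from an 8 mM DMSO stock to 40 µM final. Timed samples were quenched in 8% DMSO/acetonitrile, centrifuged, filtered and analyzed by reversed-phase C8 HPLC with UV detection. K came from linear regression of log peak height versus time, with t1/2 derived from it. Values are mean ± SE of three determinations in different animal samples.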

[2] = Half-life for disappearance of compound from rat 10% brain homogenate; format: ADME; method in brief: as §1
[3] = Half-life for disappearance of compound from rat whole blood; format: ADME, organism-based; method in brief: as §1
Canis familiaris = species on record: Canis familiaris; assay: Pseudo first-order rate constant (K) for disappearance of compound from dog whole blood; format: ADME, organism-based, Canis lupus familiaris; method in brief: as §1
Rattus norvegicus = species on record: Rattus norvegicus; assay: Pseudo first-order rate constant (K) for disappearance of compound from rat 10% brain homogenate; format: ADME
Method in brief: (§2)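 Freshly collected whole blood (rat trunk blood; rabbit) or 10% w/v brain homogenate made in pH 7.4 phosphate buffer (μ = 0.15), prewarmed to 37 °C. Compound added from 8 mM DMSO stock to a final 40 μM. Timed 0.3 mL samples were quenched in 8% DMSO/acetonitrile, centrifuged, filtered and analysed by reversed-phase C8 HPLC-UV. K came from linear regression of log peak height versus time; n=3 animal samples.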

[4] = Pseudo first-order rate constant (K) for disappearance of compound from rat whole blood; format: ADME, tissue-based; method in brief: as §2
[5] = Half-life for disappearance of compound from rabbit 10% brain homogenate; format: ADME, Oryctolagus cuniculus; method in brief: as §1
Oryctolagus cuniculus = species on record: Oryctolagus cuniculus; assay: Pseudo first-order rate constant (K) for disappearance of compound from rabbit 10% brain homogenate; format: ADME; method in brief: as §2

Row | half-life [1] [min] | half-life [2] [min] | half-life [3] [min] | K (Canis familiaris) [min⁻¹] | K (Rattus norvegicus) [min⁻¹] | K [4] [min⁻¹] | half-life [5] [min] | K (Oryctolagus cuniculus) [min⁻¹] | Structure (SMILES)
1 | 13.5 | 73.4 | 6 | 0.051 | 0.01 | 0.115 | – | – | C[n+]1cc(C(=O)NCCOC(=O)C2N3C(=O)C(NC(=O)Cc4ccccc4)C3SC2(C)C)c2ccccc2c1.[I-] (stereo not given)
2 | – | 0.6 | – | – | 0.949 | – | 0.5 | 1.366 | C[n+]1cccc(C(=O)OCOC(=O)C2N3C(=O)C(NC(=O)Cc4ccccc4)C3SC2(C)C)c1.[I-] (stereo not given)
